Results on three molecules are retold here after article PMC3832139 (Cancer chemotherapy and pharmacology, 2013).

Like-named read-outs stand apart in the source and are kept apart here.

In one data set the test system is p110γ. Particulars: cited from earlier work.
Another data set deals with p110δ. Conditions: cited from earlier work.
The test system of data set [1] is phospho-AKT in CD138+ MM cells. Put plainly: Phospho-AKT flow cytometry of patient bone marrow CD138+ MM cells. Conditions: patient 002 CD138+ cells before dosing, 10 μM ex vivo, 30 minutes. It is filed as in vivo, human.
Data set [2] in a line: Prodrug cleavage and preclinical pharmacokinetics. It is filed as in vitro ADME.
The subject of the next data set is p110β. Conditions: cited from earlier work.
The subject of data set [3] is MM.1R cells. Put plainly: MTT cytotoxicity assay. Format: cell-based, human. For orientation: Formazan colour is commonly taken as a measure of viable cells.
The next data set has as its system MM.1S and MM.1R cells. Description: Western blot of signaling pathways. It is filed as cell-based, human. Conditions: for phospho-p70 S6 kinase: MM.1R cells, data not shown; for phosphorylation of AKT, MDM2, and ERK: MM.1S and MM.1R cells, 10 μM. On the technique in general: A western blot detects proteins with antibodies after separation by electrophoresis.
The subject of a further data set is RPMI 8226 cells. Description: MTT cytotoxicity assay. Format: cell-based. Particulars: Homo sapiens, RPMI-8226, 48 h, read-out: IC50 (cytotoxicity, MTT).
The test system of data set [4] is MM.1S cells. Put plainly: MTT cytotoxicity assay. Particulars: read-out: IC50 (cytotoxicity, MTT).
The nature of data set [5]: Pharmacokinetics in MM patients, Phase I study of SF1126. Particulars: MM patients given SF1126 infusion, dose levels 90–570 mg/m^2.
Another data set concerns HIF-1α in MM.1R cells. Put plainly: Hypoxic HIF-1α stabilization, Western blot. It is filed as cell-based, human. Particulars: 1% oxygen, 4 hours.
Data set [6] relates to HIF-1α in RPMI 8226 cells. Description: Hypoxic HIF-1α stabilization, Western blot. Format: cell-based, human. Conditions: RPMI 8226, 1% oxygen, 4 hours, 20 and 40 μM.
The conditions of data set [7]: relapsed or refractory MM patients, Phase I.
Data set [8] has as its system MM.1R xenografts. Description: Immunohistochemistry of MM.1R tumors. Format: in vivo, mouse. Conditions: 50 mg/kg s.c. 3 times weekly. The gist of the method: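 Mice bearing s.c. MM.1R flank xenografts (randomized at 100–125 mm³) got test compound 50 mg/kg s.c. or acidified sterile water vehicle, 3 times weekly for 3 weeks. Frozen 4 μm tumor sections were stained with rat anti-mouse CD31; paraffin 5 μm sections were stained overnight with anti-PCNA (PC10). HRP streptavidin-biotin, hematoxylin counterstain, mouse IgG negative control. PCNA labeling index: % positive nuclei over 500 cells, ten 40x fields; SD, n=8.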

For data set [9], the system named is MM.1R xenografts. Format: in vivo, mouse.
The conditions of data set [10]: human, in vivo.
The test system of data set [11] is MM.1S cells. Put plainly: Cleaved caspase-3 immunocytochemistry. Conditions: for cells positive for cleaved caspase-3: one hour, non-treated 5.9%. Format: cell-based, human.
Data set [12] relates to MM.1R cells. Put plainly: Cleaved caspase-3 immunocytochemistry. It is filed as cell-based, human.
For data set [13] the following is noted: cited from earlier work.

One may read the IC50 as the concentration needed to halve the response being measured. `O=c1cc(N2CCOCC2)oc2c(-c3ccccc3)cccc12` [LY294002]: the IC50 was […] in the data set with p110γ; […] with p110δ; […] in the data set with p110β; […] in the data set on MM.1R cells [3] (Homo sapiens, 48 h, read-out: IC50 (cytotoxicity, MTT)); 5.83 µM in the data set with RPMI 8226 cells; 7.17 µM in the data set with MM.1S cells [4] (Homo sapiens, MM1.S, 48 h). For the same molecule, in “Solubility”, the solubility result is “only soluble in 100% DMSO”. The “endogenous downstream AKT phosphorylation, ex vivo treatment” value in data set [1] is “did not suppress”. In data set [2], the plasma half-life entry is “does not have a measurable plasma half-life”. Moreover, in the data set on MM.1S and MM.1R cells, the “phospho-p70 S6 kinase” value is “decreased”. Further, the “phosphorylation of AKT, MDM2, and ERK” value with MM.1S and MM.1R cells is given as “significantly decreased”. Besides, the “t1/2 of active SF1126 hydrolysis product” value in data set [5] was […].
On to `N=C(N)NCCC[C@H](NC(=O)CCC(=O)OC[N+]1(c2cc(=O)c3cccc(-c4ccccc4)c3o2)CCOCC1)C(=O)NCC(=O)N[C@@H](CC(=O)O)C(=O)N[C@@H](CO)C(=O)[O-]` [SF1126], for which the “HIF-1α accumulation under hypoxic conditions” value in the data set on HIF-1α in MM.1R cells is given as “blocked”. The “HIF-1α expression under hypoxic conditions” value in data set [6] was “abrogated”. In addition, the “effect on disease progression” value in [7] was “did not appear to modify disease progression”. In the data set on MM.1R xenografts [8] (controls 25%, n=8, p<0.02), the “PCNA-positive proliferating cells (labeling index)” value was determined as 7%. In addition, the CD31 microvessel density entry with MM.1R xenografts [8] (n=8, p<0.007) was “striking decrease”. Moreover, in the data set with MM.1R xenografts [9] (50 mg/kg s.c. 3 times weekly for 3 weeks, by 34 days), the “mean tumor volume relative to controls (fold less)” value is reported as “approximately eightfold”. For the same molecule, the “untoward effects in mice” value in the data set with MM.1R xenografts [9] (mouse, in vivo) is listed as “No untoward effects”. For the same molecule, in data set [10], the “clearance of SF1126” value is “rapidly cleared post-infusion”. Besides, the IC50 in the data set with MM.1R cells [3] (read-out: IC50 (cytotoxicity, MTT), 48 hours, sigmoidal dose-response fit) is 11.7 µM. Besides, in the data set with MM.1S and MM.1R cells, the expression of survivin result is “not affected”; the “phospho-p70 S6 kinase” value was “decreased”; the “phosphorylation of AKT, MDM2, and ERK” value was “significantly decreased”. The concentration for half-maximal inhibition (IC50) with MM.1S cells [4] (MM.1S, 48 hours, sigmoidal dose-response fit) worked out at 8.89 µM. In the data set with MM.1S cells [11] (5 μM), the “increase in cleaved caspase-3 over non-treated cells” value was found to be 1.4 fold and the “cells positive for cleaved caspase-3” value came to 8.3%. Moreover, in the data set on MM.1S cells [11] (50 μM), the “increase in cleaved caspase-3 over non-treated cells” value is 1.9 fold and the “cells positive for cleaved caspase-3” value stood at 11.4%. For the same molecule, the “increase in caspase 3 cleavage” value in the data set on MM.1R cells [12] (5 μM) turned out to be 3 fold. Also, the “increase in caspase 3 cleavage” value in the data set on MM.1R cells [12] (50 μM) is recorded as 2.7 fold.
Take RADS [SF1326]: the “rate of cleavage to SF1101” value in data set [13] was “same rate as SF1126”.
